Data set [1] concerns the target Mu-type opioid receptor (Cavia porcellus, UniProt P97266). Put plainly: Agonist activity at mu opioid receptor in guinea pig ileum. The format is tissue-based. In a few lines:
(§1)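 Binding used rat brain membrane preparations, with MOR labelled by [3H]DAMGO and DOR by [3H]DSLET and read as displacement. Functional MOR activity was measured in isolated guinea pig ileum and DOR activity in isolated mouse vas deferens. Values are means of 3–4 experiments.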

Data set [2] addresses Mu-type opioid receptor (Rattus norvegicus, UniProt P33535). Put plainly: Displacement of [3H]DAMGO from mu opioid receptor in rat brain membranes. It is filed as cell membranes, Membrane. The method, boiled down:
as §1

Data set [3] concerns the target Delta-type opioid receptor (Rattus norvegicus, UniProt P33533). Put plainly: Displacement of [3H]DSLET from delta opioid receptor in rat brain membranes. It is filed as cell membranes, Membrane. In a few lines: as §1
In general terms: Loss of bound radioactivity is the signal in a displacement assay; it reports binding, not function.

Data set [4] concerns the target Delta-type opioid receptor (Mus musculus, UniProt P32300). Put plainly: Agonist activity at delta opioid receptor in mouse vas deferens. The method, boiled down: as §1
Data set [5] concerns Mus musculus. Put plainly: Antinociceptive activity in C57Bl6 mouse assessed as tail flick latency at 0.5 mg/kg, iv by tail-flick assay. The following applies: TDE = time-dependent effect. It is filed as functional, organism-based. On the set-up: dose 0.5 mg/kg. In a few lines: (§2)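 C57Bl6 mice (23–25 g) were dosed intravenously at 0.5 mg/kg. Spinal antinociception was measured by tail-flick latency and expressed as %MPE. The response was tracked over time up to 180 min post-dose to find the time of peak effect.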

Data set [6] has as its system Mus musculus. Put plainly: Antinociceptive activity in iv dosed C57Bl6 mouse assessed as tail flick latency after 5 to 180 mins by tail-flick assay. The format is functional. The method, boiled down:
(§3)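 Intravenous dosing in C57Bl6 mice (23–25 g), with antinociception monitored up to 180 min by hot plate (supraspinal) or tail-flick (spinal) and expressed as %MPE. ED50 in mg/kg came from standard nonlinear regression of the log dose–response curve.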
On the technique in general: Thermal pain tests record how soon the animal reacts.

For data set [7], the system named is Mus musculus. Put plainly: Antinociceptive activity in C57Bl6 mouse at 0.5 mg/kg, iv by hot plate test. The format is functional, organism-based. On the set-up: dose 0.5 mg/kg. Conditions: TDE = time-dependent effect. The method, boiled down:
(§4)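 C57Bl6 mice (23–25 g body weight) received a single intravenous dose of 0.5 mg/kg. Supraspinal antinociception was measured by hot plate and expressed as %MPE. Readings were followed over time up to 180 min after dosing to give the time course and the time of peak effect.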

Data set [8] concerns Mus musculus. Put plainly: Antinociceptive activity in iv dosed C57Bl6 mouse after 5 to 180 mins by hot plate test. It is filed as functional. The method, boiled down: as §3
For data set [9], the system named is Mus musculus. Put plainly: Antinociceptive activity in C57Bl6 mouse assessed as time of peak effect of tail flick latency at 0.5 mg/kg, iv by tail-flick assay. It is filed as functional. The method, boiled down: as §2
The test system of data set [10] is Mus musculus. Put plainly: Antinociceptive activity in C57Bl6 mouse assessed as time of peak effect at 0.5 mg/kg, iv by hot plate test. It is filed as functional. In a few lines: as §4
Data set [11] concerns Mus musculus. Put plainly: Antinociceptive activity in C57Bl6 mouse assessed as maximum possible effect of tail flick latency at 0.5 mg/kg, iv after 180 mins by tail-flick assay. The format is functional. The method, boiled down: as §2
In data set [12] the test system is Mus musculus. Put plainly: Antinociceptive activity in C57Bl6 mouse assessed as maximum possible effect at 0.5 mg/kg, iv after 180 mins by hot plate test. It is filed as functional. In a few lines:
as §4

In data set [13] the test system is Plasma. Put plainly: Drug degradation in human plasma up to 20 hrs. The format is ADME, cell-free.
The nature of data set [14]: Half life in rat brain homogenates. The following applies: brain homogenate. The format is ADME, tissue-based.
Data set [15] in a line: Half life in human plasma. The format is ADME, cell-free.

Where a SMILES comes first, the peptide text is derived from it. [ ]: non-standard residue; d: D form. The star is where a group is joined. X1 = OC[C@H]1O[C@@H](n2cc(C*)nn2)[C@H](O)[C@@H](O)[C@H]1O; Dmt = Cc1cc(O)cc(C)c1C[C@H](N)C(=O)O

Delta-type opioid receptor (Mus musculus, UniProt P32300), sequence (P32300 whole entry): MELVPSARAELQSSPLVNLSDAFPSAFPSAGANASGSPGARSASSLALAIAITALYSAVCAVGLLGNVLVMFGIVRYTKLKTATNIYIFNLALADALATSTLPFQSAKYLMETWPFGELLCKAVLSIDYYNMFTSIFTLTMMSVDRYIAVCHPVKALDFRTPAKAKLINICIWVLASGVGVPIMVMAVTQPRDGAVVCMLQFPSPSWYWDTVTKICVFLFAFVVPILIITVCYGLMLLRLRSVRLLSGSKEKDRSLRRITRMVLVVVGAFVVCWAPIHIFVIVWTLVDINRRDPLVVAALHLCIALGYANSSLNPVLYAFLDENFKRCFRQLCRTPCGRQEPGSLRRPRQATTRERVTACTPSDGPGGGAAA
Mu-type opioid receptor (Rattus norvegicus, UniProt P33535), sequence (P33535 whole entry): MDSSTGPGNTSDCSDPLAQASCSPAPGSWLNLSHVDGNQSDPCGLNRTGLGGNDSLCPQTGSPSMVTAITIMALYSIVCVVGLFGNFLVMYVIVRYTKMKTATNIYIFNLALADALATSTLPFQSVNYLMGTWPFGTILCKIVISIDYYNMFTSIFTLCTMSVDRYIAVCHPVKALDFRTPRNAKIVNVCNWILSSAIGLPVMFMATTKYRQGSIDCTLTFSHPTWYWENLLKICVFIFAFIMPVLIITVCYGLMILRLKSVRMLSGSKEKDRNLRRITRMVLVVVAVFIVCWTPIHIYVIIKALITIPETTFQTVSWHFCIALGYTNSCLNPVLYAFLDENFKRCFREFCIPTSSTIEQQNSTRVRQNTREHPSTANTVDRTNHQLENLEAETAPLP
Delta-type opioid receptor (Rattus norvegicus, UniProt P33533), sequence (P33533 whole entry): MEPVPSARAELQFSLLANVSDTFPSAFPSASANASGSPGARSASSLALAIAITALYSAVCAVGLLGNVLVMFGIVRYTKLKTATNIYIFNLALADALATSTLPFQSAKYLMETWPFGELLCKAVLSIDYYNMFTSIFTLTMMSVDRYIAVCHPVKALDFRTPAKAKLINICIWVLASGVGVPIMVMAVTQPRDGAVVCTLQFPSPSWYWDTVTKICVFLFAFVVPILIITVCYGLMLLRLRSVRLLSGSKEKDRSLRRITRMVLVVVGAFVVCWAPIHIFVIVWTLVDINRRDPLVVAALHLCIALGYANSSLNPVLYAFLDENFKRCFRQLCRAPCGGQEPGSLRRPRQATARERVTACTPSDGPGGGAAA
Mu-type opioid receptor (Cavia porcellus, UniProt P97266), sequence (P97266 whole entry): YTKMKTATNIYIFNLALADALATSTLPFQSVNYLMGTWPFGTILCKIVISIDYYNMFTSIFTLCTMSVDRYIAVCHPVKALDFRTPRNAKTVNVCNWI

For orientation: IC50 means the concentration needed to halve the response being measured. A lower IC50 goes with greater potency in that assay. As to `NCCCC[C@H](NC(=O)[C@H](Cc1ccccc1)NC(=O)[C@@H](CCCN=C(N)N)NC(=O)[C@@H](N)Cc1ccc(O)cc1)C(N)=O`, in data set [1], the IC50 came to 254 nM.

What is called Ki is the equilibrium dissociation constant of an inhibitor or competing ligand from its target. Read a low Ki as a stronger hold on the target. Broadly, the ED50 is the dose at which the effect has come halfway, by size or by number of responders. As to `Cc1cc(O)cc(C)c1C[C@H](N)C(=O)N[C@H](CCCNC(=N)N)C(=O)N[C@@H](Cc1ccccc1)C(=O)N[C@@H](Cc1cn([C@@H]2O[C@H](CO)[C@H](O)[C@H](O)[C@H]2O)nn1)C(N)=O`, the Ki in data set [2] worked out at 0.222 nM; in data set [3], 15.6 nM. Besides, the figures for the IC50 in data set [1] and in [4] were 0.66 nM and 1.98 nM, respectively. The Activity entry was “tde” in data set [5], “Dose-dependent effect” in [6], “tde” in data set [7] and “Dose-dependent effect” in data set [8]. The ED50 in [6] worked out at 0.27 mg/kg; in data set [8] it was 0.4 mg/kg. The Time in [9] and in data set [10] was 60 min in each case. Besides, the MPE in [11] and in data set [12] was 40% each time. Also, the Stability result in [13] is on record as “Stable”.

With `Cc1cc(O)cc(C)c1C[C@H](N)C(=O)N[C@H](CCCNC(=N)N)C(=O)N[C@@H](Cc1ccccc1)C(=O)N[C@@H](CCCCN)C(N)=O`, the Activity entry in data set [5] was “tde”; in data set [6], “Dose-dependent effect”; in [7], “tde”; in data set [8], “Dose-dependent effect”. Also, the values for the ED50 in data set [6] and in data set [8] were 0.17 mg/kg and 0.25 mg/kg, respectively. In addition, in [9], the Time was determined as 60 min. Also, the MPE in data set [11] and in data set [12] was 40% throughout.

As to `Cc1cc(O)cc(C)c1C[C@H](N)C(=O)N[C@H](CCCNC(=N)N)C(=O)N[C@@H](Cc1ccccc1)C(=O)N[C@@H](Cc1ccc(OCc2cn([C@@H]3O[C@H](CO)[C@H](O)[C@H](O)[C@H]3O)nn2)cc1)C(N)=O` (H-[Dmt][dR]FY(X1)-NH2), the Ki amounted to 0.286 nM in data set [2] and 22.2 nM in [3]. Besides, the values for the IC50 in [1] and in data set [4] were 2.3 nM and 6 nM, respectively.

Take `Cc1cc(O)cc(C)c1C[C@H](N)C(=O)N[C@H](CCCNC(=N)N)C(=O)N[C@@H](Cc1ccccc1)C(=O)N[C@@H](COCc1cn([C@@H]2O[C@H](CO)[C@H](O)[C@H](O)[C@H]2O)nn1)C(N)=O` (H-[Dmt][dR]FS(X1)-NH2): the Ki stood at 0.112 nM in [2] and 6.36 nM in data set [3]. Moreover, the IC50 in data set [1] worked out at 0.35 nM; in data set [4], 4.9 nM.

As a reminder, the half-life is how long it takes for the measured level to halve. A high value points to slow decline. Consider `Cc1cc(O)cc(C)c1C[C@H](N)C(=O)N1CCC[C@H]1C(=O)N[C@@H](Cc1ccccc1)C(=O)N[C@@H](Cc1ccccc1)C(N)=O`, for which the half-life in data set [14] stood at 39.5 min; in [15] it was 53 min.

For the compound `Cc1cc(O)cc(C)c1C[C@H](N)C(=O)N[C@H](CCCNC(=N)N)C(=O)N[C@@H](Cc1ccccc1)C(=O)N[C@@H](Cc1cn([C@@H]2O[C@H](CO)[C@@H](O)[C@H](O)[C@H]2O)nn1)C(N)=O`, the Ki in data set [2] is 0.203 nM; in data set [3], 11.9 nM. In addition, the figures for the IC50 in data set [1] and in data set [4] were 1.46 nM and 2.75 nM, respectively. The Activity entry in data set [5] was “tde”; in data set [6], “Dose-dependent effect”; in data set [7] it was “tde”; in data set [8], “Dose-dependent effect”. Besides, the ED50 amounted to 0.34 mg/kg in [6] and 0.31 mg/kg in data set [8]. Also, in data set [9], the Time is given as 60 min. For the same compound, the MPE in data set [11] and in data set [12] was 40% throughout. Also, in data set [13], the Stability entry was “Stable”.

With `N=C(N)NCCC[C@@H](NC(=O)[C@@H](N)Cc1ccc(OCc2cn([C@@H]3O[C@H](CO)[C@H](O)[C@H](O)[C@H]3O)nn2)cc1)C(=O)N[C@@H](Cc1ccccc1)C(=O)N[C@@H](CCCCN)C(N)=O`, the Ki in data set [2] was 38.4 nM; in data set [3], greater than 5000 nM. In addition, the IC50 in data set [1] turned out to be 1180 nM; in data set [4], 1990 nM.

Source of the values: ChEMBL document CHEMBL3259790, “In Vitro Membrane Permeation Studies and in Vivo Antinociception of Glycosylated Dmt(1)-DALDA Analogues” (ACS Med Chem Lett, 2014).
